# Assay results reported in ChEMBL document CHEMBL3576786, “Discovery of target based novel pyrrolyl phenoxy derivatives as antimycobacterial agents: an in silico approach” (Eur J Med Chem, 2015).
# Experiments:
# [1] = tested on: Mycobacterium tuberculosis; test: Antimycobacterial activity against Mycobacterium tuberculosis H37Rv assessed as inhibition of bacterial growth after 5 days by Microplate Alamar Blue Assay; type: functional; conditions: 120 h
# Vero = test: Cytotoxicity against African green monkey Vero cells assessed as inhibition of cell proliferation by MTT assay; type: cell-based; conditions: Chlorocebus sabaeus
# Method in brief: (§1)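 MTT read-out; IC50 taken as the concentration giving a 50% drop in optical density of treated cells relative to untreated cells.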
# A549 = test: Cytotoxicity against human A549 assessed as inhibition of cell proliferation by MTT assay; type: cell-based; method in brief: as §1
Structure (SMILES),MIC [1] [µg/mL],IC50 (Vero) [µM],IC50 (A549) [µM]
Clc1cccc(OCCOc2ccc(-n3cccc3)cc2)c1,25,,
Oc1ccc(OCCCOc2ccc(-n3cccc3)cc2)cc1,12.5,,
c1ccc(OCCOc2ccc(-n3cccc3)cc2)cc1,50,,
Clc1ccc(OCCOc2ccc(-n3cccc3)cc2)cc1,12.5,,
Clc1ccccc1OCCOc1ccc(-n2cccc2)cc1,25,,
Brc1ccc(OCCOc2ccc(-n3cccc3)cc2)cc1,12.5,,
Brc1cccc(OCCOc2ccc(-n3cccc3)cc2)c1,25,,
Brc1ccccc1OCCOc1ccc(-n2cccc2)cc1,25,,
Ic1ccc(OCCOc2ccc(-n3cccc3)cc2)cc1,12.5,,
Fc1ccc(OCCOc2ccc(-n3cccc3)cc2)cc1,6.25,,
O=[N+]([O-])c1ccc(OCCOc2ccc(-n3cccc3)cc2)cc1,50,,
O=[N+]([O-])c1ccc(OCCOc2ccc(-n3cccc3)cc2)c([N+](=O)[O-])c1,100,,
N#Cc1ccc(OCCOc2ccc(-n3cccc3)cc2)cc1,6.25,,
O=Cc1ccc(OCCOc2ccc(-n3cccc3)cc2)cc1,12.5,,
COc1cc(C=O)ccc1OCCOc1ccc(-n2cccc2)cc1,6.25,,
CCOc1cc(C=O)ccc1OCCOc1ccc(-n2cccc2)cc1,3.12,211,217
Cc1ccc(OCCOc2ccc(-n3cccc3)cc2)cc1,25,,
Cc1cccc(OCCOc2ccc(-n3cccc3)cc2)c1,25,,
Cc1ccccc1OCCOc1ccc(-n2cccc2)cc1,25,,
Cc1cc(C)cc(OCCOc2ccc(-n3cccc3)cc2)c1,50,,
Cc1ccc(C)c(OCCOc2ccc(-n3cccc3)cc2)c1,25,,
Cc1ccc(OCCOc2ccc(-n3cccc3)cc2)c(C)c1,12.5,,
Oc1ccc(OCCOc2ccc(-n3cccc3)cc2)cc1,12.5,,

Structure (SMILES),MIC [1] [µg/mL],IC50 (Vero) [µM],IC50 (A549) [µM]
Oc1cccc(OCCOc2ccc(-n3cccc3)cc2)c1,6.25,,
Oc1ccccc1OCCOc1ccc(-n2cccc2)cc1,12.5,,
Oc1cc(OCCOc2ccc(-n3cccc3)cc2)ccc1Cl,6.25,,
Oc1cc(O)cc(OCCOc2ccc(-n3cccc3)cc2)c1,3.12,231,237
c1ccc2c(OCCOc3ccc(-n4cccc4)cc3)cccc2c1,3.12,220,215
c1ccc2cc(OCCOc3ccc(-n4cccc4)cc3)ccc2c1,3.12,231,233
c1ccn(-c2ccc(OCCOc3ccc(-n4cccc4)cc3)cc2)c1,6.25,,
Cc1ccc(C)n1-c1ccc(OCCOc2ccc(-n3cccc3)cc2)cc1,6.25,,
Nc1ccc(OCCOc2ccc(-n3cccc3)cc2)cc1,100,,
Nc1cccc(OCCOc2ccc(-n3cccc3)cc2)c1,100,,
Nc1ccccc1OCCOc1ccc(-n2cccc2)cc1,100,,
c1ccc(OCCCOc2ccc(-n3cccc3)cc2)cc1,50,,
Clc1ccc(OCCCOc2ccc(-n3cccc3)cc2)cc1,6.25,,
Clc1cccc(OCCCOc2ccc(-n3cccc3)cc2)c1,50,,
Clc1ccccc1OCCCOc1ccc(-n2cccc2)cc1,25,,
Brc1ccc(OCCCOc2ccc(-n3cccc3)cc2)cc1,6.25,,
Brc1cccc(OCCCOc2ccc(-n3cccc3)cc2)c1,25,,
Brc1ccccc1OCCCOc1ccc(-n2cccc2)cc1,25,,
Ic1ccc(OCCCOc2ccc(-n3cccc3)cc2)cc1,12.5,,
Fc1ccc(OCCCOc2ccc(-n3cccc3)cc2)cc1,6.25,,
O=[N+]([O-])c1ccc(OCCCOc2ccc(-n3cccc3)cc2)cc1,100,,
O=[N+]([O-])c1ccc(OCCCOc2ccc(-n3cccc3)cc2)c([N+](=O)[O-])c1,100,,
N#Cc1ccc(OCCCOc2ccc(-n3cccc3)cc2)cc1,6.25,,

Structure (SMILES),MIC [1] [µg/mL],IC50 (Vero) [µM],IC50 (A549) [µM]
O=Cc1ccc(OCCCOc2ccc(-n3cccc3)cc2)cc1,12.5,,
COc1cc(C=O)ccc1OCCCOc1ccc(-n2cccc2)cc1,3.12,212,210
CCOc1cc(C=O)ccc1OCCCOc1ccc(-n2cccc2)cc1,3.12,215,223
Cc1ccc(OCCCOc2ccc(-n3cccc3)cc2)cc1,12.5,,
Cc1cccc(OCCCOc2ccc(-n3cccc3)cc2)c1,25,,
Cc1ccccc1OCCCOc1ccc(-n2cccc2)cc1,25,,
Cc1cc(C)cc(OCCCOc2ccc(-n3cccc3)cc2)c1,25,,
Cc1ccc(C)c(OCCCOc2ccc(-n3cccc3)cc2)c1,25,,
Cc1ccc(OCCCOc2ccc(-n3cccc3)cc2)c(C)c1,25,,
Oc1cccc(OCCCOc2ccc(-n3cccc3)cc2)c1,12.5,,
Oc1ccccc1OCCCOc1ccc(-n2cccc2)cc1,12.5,,
Oc1cc(OCCCOc2ccc(-n3cccc3)cc2)ccc1Cl,6.25,,
Oc1cc(O)cc(OCCCOc2ccc(-n3cccc3)cc2)c1,3.12,220,227
c1ccc2c(OCCCOc3ccc(-n4cccc4)cc3)cccc2c1,1.6,240,243
c1ccc2cc(OCCCOc3ccc(-n4cccc4)cc3)ccc2c1,3.12,238,235
c1ccn(-c2ccc(OCCCOc3ccc(-n4cccc4)cc3)cc2)c1,6.25,,
Cc1ccc(C)n1-c1ccc(OCCCOc2ccc(-n3cccc3)cc2)cc1,3.12,235,237
Nc1ccc(OCCCOc2ccc(-n3cccc3)cc2)cc1,50,,
Nc1cccc(OCCCOc2ccc(-n3cccc3)cc2)c1,100,,
Nc1ccccc1OCCCOc1ccc(-n2cccc2)cc1,100,,
NNC(=O)c1ccncc1 [ISONIAZID],0.25,> 450,> 450
Oc1cc(Cl)ccc1Oc1ccc(Cl)cc1Cl [TRICLOSAN],10,,
